From ChEMBL document CHEMBL4219033, “Anticancer activity profiling of parthenolide analogs generated via P450-mediated chemoenzymatic synthesis” (2018)

Tests used:
Format in all cases: functional
Jurkat [1] = test: Cytotoxicity against human Jurkat cells assessed as cell viability at 2 uM after 24 hrs by MTT assay relative to control; conditions: read-out: Activity
In short: (§1)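 Suspension lines grown in α-MEM plus 10% FBS and penicillin-streptomycin, 37 °C, 5% CO2. Seeded at 30,000 cells/well in phenol-red-free α-MEM and rested 15 h. Exposed to 10 µM, or 2 µM in the lower-dose repeat, at 1% DMSO final for 24 h. 5 mg/ml MTT added directly for 3 h at 37 °C. Plates spun, formazan dissolved in DMSO, OD read at 550 nm. Viability relative to vehicle.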

JeKo-1 [2] = test: Cytotoxicity against human JeKo1 cells assessed as cell viability at 2 uM after 24 hrs by MTT assay relative to control; conditions: JeKo-1, 24 h, read-out: Activity; in short: as §1
Jurkat [3] = test: Cytotoxicity against human Jurkat cells assessed as cell viability at 10 uM after 24 hrs by MTT assay relative to control; conditions: read-out: Activity; in short: as §1
JeKo-1 [4] = test: Cytotoxicity against human JeKo1 cells assessed as cell viability at 10 uM after 24 hrs by MTT assay relative to control; conditions: JeKo-1, 24 h, read-out: Activity; in short: as §1
HeLa = test: Cytotoxicity against human HeLa cells assessed as cell viability at 10 uM after 24 hrs by MTT assay relative to control; conditions: read-out: Activity
In short: (§2)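 Adherent lines in DMEM plus 10% FBS and penicillin-streptomycin, 37 °C, 5% CO2, lifted with Accutase. Seeded at 500–10,000 cells/well and rested 15 h. Compounds from 10 mM DMSO stocks dosed at 10 µM final, 1% DMSO final, n = 5, for 24 h. Medium then swapped for 1 mg/ml MTT in phenol-red-free medium for 3 h at 37 °C. Formazan dissolved in DMSO, OD read at 550 nm. Viability normalised to 1% DMSO vehicle control.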

A549 = test: Cytotoxicity against human A549 cells assessed as cell viability at 10 uM after 24 hrs by MTT assay relative to control; conditions: A549, 24 h, read-out: Activity; in short: as §2
HCT-116 = test: Cytotoxicity against human HCT116 cells assessed as cell viability at 10 uM after 24 hrs by MTT assay relative to control; conditions: HCT-116, 24 h, read-out: Activity; in short: as §2
SJSA-1 = test: Cytotoxicity against human SJSA1 cells assessed as cell viability at 10 uM after 24 hrs by MTT assay relative to control; conditions: SJSA-1, 24 h, read-out: Activity; in short: as §2
SK-N-MC = test: Cytotoxicity against human SK-N-MC cells assessed as cell viability at 10 uM after 24 hrs by MTT assay relative to control; conditions: read-out: Activity; in short: as §2
PC-3 = test: Cytotoxicity against human PC3 cells assessed as cell viability at 10 uM after 24 hrs by MTT assay relative to control; conditions: PC-3, 24 h, read-out: Activity; in short: as §2
MDA-MB-231 = test: Cytotoxicity against human MDA-MB-231 cells assessed as cell viability at 10 uM after 24 hrs by MTT assay relative to control; conditions: MDA-MB-231, 24 h, read-out: Activity; in short: as §2
SK-MEL-2 = test: Cytotoxicity against human SK-MEL-2 cells assessed as cell viability at 10 uM after 24 hrs by MTT assay relative to control; conditions: SK-MEL-2, 24 h, read-out: Activity; in short: as §2

Row | Compound | viability at 2 µM (Jurkat [1]) [%] | viability at 2 µM (JeKo-1 [2]) [%] | viability at 10 µM (Jurkat [3]) [%] | viability at 10 µM (JeKo-1 [4]) [%] | viability at 10 µM (HeLa) [%] | viability at 10 µM (A549) [%] | viability at 10 µM (HCT-116) [%] | viability at 10 µM (SJSA-1) [%] | viability at 10 µM (SK-N-MC) [%] | viability at 10 µM (PC-3) [%] | viability at 10 µM (MDA-MB-231) [%] | viability at 10 µM (SK-MEL-2) [%]
1 | C=C1C(=O)O[C@@H]2[C@H]3O[C@]3(C)CC/C=C(/COc3coc(-c4ccc(Br)cc4)c3)CC[C@@H]12 | 87.6 | 98.8 | 0 | -2 | 59.2 | 95.2 | 26.4 | 93.7 | 90.9 | 97.1 | 87.1 | 103
2 | C=C1C(=O)O[C@@H]2[C@H]3O[C@]3(C)CC/C=C(/C)[C@@H](OC(C(=O)OCC)c3ccc(C(F)(F)F)cc3)C[C@@H]12 (stereo partly drawn) | 80.6 | 76.3 | 0 | -1.4 | 67.1 | 70.4 | 20 | 100 | 69.8 | 60.4 | 77.6 | 71.2
3 | C=C1C(=O)O[C@@H]2[C@H]3O[C@]3(C)CC/C=C(\C)[C@@H](OC(=O)c3ccc(C(F)(F)F)cc3)C[C@@H]12 | 78.9 | 93.6 | 93.2 | 23.3 | 68 | 90.4 | 40 | 58.2 | 67.4 | 47.6 | 69 | 88.1
4 | C=C1C(=O)O[C@@H]2[C@H]3O[C@]3(C)CC/C=C(/C)[C@@H](OC(=O)c3cccs3)C[C@@H]12 | 94 | 98.1 | 15.4 | 12.9 | 87.5 | 102 | 29.4 | 98.3 | 98.2 | 93 | 97.6 | 94.7
5 | C=C1C(=O)O[C@@H]2[C@H]3O[C@]3(C)CC/C=C(/COC(C(=O)OCC)c3ccccc3)CC[C@@H]12 (stereo partly drawn) | 87.8 | 88.6 | 18.3 | 16.5 | 85.1 | 59.1 | 76.7 | 100 | 98 | 85.8 | 98.8 | 81.2
6 | C=C1C(=O)O[C@@H]2[C@H]3O[C@]3(C)CC/C=C(/COCc3ccc(C(F)(F)F)cc3)CC[C@@H]12 | 100 | 97.3 | 21.8 | 18.2 | 72.5 | 87.7 | 82.9 | 100 | 93.6 | 89.3 | 100 | 79.6
7 | C=C1C(=O)O[C@@H]2[C@H]3O[C@]3(C)CC/C=C(/C)[C@@H](OC(=O)Nc3ccc([N+](=O)[O-])cc3)C[C@@H]12 | 78.9 | 84.1 | 0.2 | 0 | 78 | 83.3 | 38 | 100 | 92.4 | 94.1 | 98.6 | 75.2
8 | C=C1C(=O)O[C@@H]2[C@H]3O[C@]3(C)CC/C=C(/C)[C@@H](OC(C(=O)OCc3ccccc3)c3ccccc3)C[C@@H]12 (stereo partly drawn) | 82 | 89.4 | 0.6 | -1.3 | 79 | 69.8 | 63.7 | 103 | 84.1 | 91.9 | 101 | 66.3
9 | C=C1C(=O)O[C@@H]2[C@H]3O[C@]3(C)CC/C=C(/COC(=O)c3ccc(C(F)(F)F)cc3)CC[C@@H]12 | 92.4 | 95.9 | 0 | -1.6 | 63.9 | 94.1 | 27.3 | 73.6 | 67.8 | 69.3 | 75.5 | 85.4
